For 18 compounds, inhibition, IC50 and Activity results are on record in ChEMBL document CHEMBL1158572, “Dolabellane-type diterpenoids with antiprotozoan activity from a southwestern Caribbean gorgonian octocoral of the genus Eunicea” (J Nat Prod, 2010).

For assay [1], the system named is Mycobacterium tuberculosis. The assay can be described thus: Antimycobacterial activity against Mycobacterium tuberculosis at 6.25 ug/ml by Alamar blue assay. Type of assay: functional. The method, boiled down: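 Single-concentration screen at 6.25 µg/mL against *M. tuberculosis* growth, read out as percent inhibition.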
For a further assay, the system named is Plasmodium falciparum. The assay can be described thus: Antimalarial activity against chloroquine-resistant Plasmodium falciparum W2. Format: functional, organism-based.
The test system of another assay is MCF7. The assay is described as follows: Antiproliferative activity against human MCF7 cells after 48 hrs by SRB assay. Format: functional, cell-based. The method, boiled down:
(§1)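 NCI one-dose primary prescreen in a three-line panel (MCF-7 breast, NCI-H460 non-small cell lung, SF-268 CNS). Cytotoxicity was judged against untreated control cells. Antiproliferative activity in this prescreen is required before testing in the 60-cell-line panel.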

A further assay relates to NCI-H460. The assay can be described thus: Antiproliferative activity against human NCI-H460 cells after 48 hrs by SRB assay. Format: functional, cell-based. The method, boiled down:
as §1

The next assay concerns Hepatitis B virus. The assay is described as follows: Antiviral activity against HBV in human HepG2(2.2.15) cells at 30 mM. Type of assay: functional, organism-based.
The subject of another assay is SF-268. The assay is described as follows: Antiproliferative activity against human SF268 cells after 48 hrs by SRB assay. Format: functional, cell-based. An outline of the steps:
as §1

Activity calls are given as the source filed them. No cut-off for these calls is given here.

Regarding `CC1=CC[C@@H](O)[C@]2(C)CC[C@@H]3C(=C(C)C)C(=O)C[C@@]3(C)C[C@@H]12`, in assay [1], the inhibition at 6.25 µg/mL was at most 50%. In addition, the IC50 with Plasmodium falciparum came out at 59.6 µM.

As for `CC(C)=C1C(=O)C[C@@]2(C)C/C=C(\C)CC[C@@H]3O[C@@]3(C)CC[C@H]12`, the result in the assay on MCF7 and with NCI-H460 was inactive. The same compound yielded an inhibition at 6.25 µg/mL in assay [1] of at most 50%. For the same compound, in the assay on Plasmodium falciparum, the 50% inhibitory concentration (IC50) was 23.2 µM.

For `C/C1=C\C[C@]2(C)CC=C(C(C)(C)O)[C@H]2CC/C(C)=C/CC1` [PALOMINOL], the inhibition at 6.25 µg/mL in assay [1] is at most 50%. This compound gave an IC50 with Plasmodium falciparum of 31.2 µM. Moreover, the outcome with Hepatitis B virus was inactive.

For `C=C1CC[C@@H](O)[C@]2(C)CC[C@@H]3C(=C(C)C)C(=O)C[C@@]3(C)C[C@@H]12`, the inhibition at 6.25 µg/mL in assay [1] was at most 50%.

`C=C1CC[C@@H]2O[C@@]2(C)CC[C@@H]2C(=C(C)C)C(=O)C[C@@]2(C)C[C@@H]1OC(C)=O` showed an IC50 with Plasmodium falciparum of 36.1 µM.

As for `C/C1=C/C[C@]2(C)C(=O)C=C(C(C)C)[C@H]2C/C=C(\C)[C@H](OO)CC1` (relative stereo), the inhibition at 6.25 µg/mL in assay [1] is at most 50%. In addition, in the assay with Plasmodium falciparum, the IC50 was determined as 9.4 µM. Besides, in the assay on Hepatitis B virus, the outcome was inactive.

For the compound `CC(C)=C1C(=O)C[C@@]2(C)C[C@H]3O[C@]3(C)CC[C@@H]3O[C@@]3(C)CC[C@H]12`, the outcome in the assay on MCF7, in the assay with NCI-H460 and with SF-268 was inactive. In the assay with Plasmodium falciparum, this compound showed an IC50 of 37.7 µM.

Compound `C/C1=C\C[C@]2(C)C(=O)C=C(C(C)C)[C@H]2CC[C@]2(C)O[C@H]2CC1` had an IC50 in the assay with Plasmodium falciparum of 43 µM.

Compound `C=C1CC/C=C(\C)CC[C@@H]2C(=C(C)C)C(=O)C[C@@]2(C)C[C@@H]1OC(C)=O` (relative stereo) came in with an inhibition at 6.25 µg/mL in assay [1] of at most 50%. The compound further yielded an IC50 in the assay on Plasmodium falciparum of 20.3 µM.

For the compound `C/C1=C/C[C@]2(C)CC(=O)C(C(C)C)[C@H]2C/C=C(\C)[C@H](OO)CC1` (relative stereo), in the assay on Plasmodium falciparum, inhibition was half-maximal at 40.9 µM (IC50).

`CC(C)=C1C(=O)C[C@@]2(C)C/C=C(\C)CCC(=O)[C@H](C)CC[C@H]12`: the result with MCF7, in the assay on Hepatitis B virus, with NCI-H460 and in the assay on SF-268 was inactive. The inhibition at 6.25 µg/mL in assay [1] was at most 50%. The compound also came in with an IC50 with Plasmodium falciparum of 13.2 µM.

The compound `C=C1CCC(=O)[C@@H](C)CC[C@@H]2C(=C(C)C)C(=O)C[C@@]2(C)C[C@@H]1OC(C)=O` returned an IC50 in the assay with Plasmodium falciparum of 50 µM. In other words, the double-digit micromolar range.

Turning to `CC(C)=C1C(=O)C[C@@]2(C)C/C=C(\C)CC/C=C(\C)CC[C@H]12` [DOLABELLANE], the result in the assay on MCF7, in the assay on Hepatitis B virus and in the assay with NCI-H460 was inactive. Besides, in assay [1], the inhibition at 6.25 µg/mL is at most 50%. Besides, the IC50 in the assay with Plasmodium falciparum stood at 45.5 µM.

For the compound `C/C1=C/C[C@]2(C)C(=O)C=C(C(C)C)[C@H]2CC[C@@]2(C)O[C@@H]2CC1`, the inhibition at 6.25 µg/mL in assay [1] was at most 50%. The compound also registered an IC50 in the assay on Plasmodium falciparum of at least 100 µM.

Take `CC(=O)O[C@H]1C/C(C)=C/C[C@]2(C)CC(=O)C(=C(C)C)[C@H]2CC[C@]2(C)O[C@@H]12`: the midpoint of inhibition in the assay on Plasmodium falciparum, the IC50, lay at 33.3 µM.

Compound `C=C1CC/C=C(\C)CC[C@@H]2C(=C(C)C)C(=O)C[C@@]2(C)C[C@@H]1O` yielded an IC50 with Plasmodium falciparum of 36.4 µM.

For `CC(C)=C1C(=O)C[C@@]2(C)C/C=C(\C)CC[C@@H](OO)/C(C)=C/C[C@H]12` (relative stereo), the inhibition at 6.25 µg/mL in assay [1] is at most 50%. This compound also came in with an IC50 in the assay with Plasmodium falciparum of 36.4 µM. The result in the assay on Hepatitis B virus was inactive.

In the assay with Plasmodium falciparum, `CC(=O)OC/C1=C\C[C@]2(C)CC(=O)C(=C(C)C)[C@H]2CC[C@]2(C)O[C@H]2CC1` gave an IC50 of 30.6 µM.
